Compound activity deposited in PubChem BioAssay by several laboratories.
RBBP9 inhibitor: inhibitors of human serine hydrolase RBBP9; recombinant RBBP9, FP-Rh probe fluorescence polarization; AID 1515; inhibition, % at 7.94 µM; O75884; actives 0.2% (n = 220,000);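 active = inhibition above the campaign mean of all tested compounds plus 3 SD, cut at about 14% in these data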;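 also: plate controls were DMSO wells with RBBP9 for no effect and wells lacking RBBP9 protein for full effect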
Target sequence (O75884 whole entry, looked up): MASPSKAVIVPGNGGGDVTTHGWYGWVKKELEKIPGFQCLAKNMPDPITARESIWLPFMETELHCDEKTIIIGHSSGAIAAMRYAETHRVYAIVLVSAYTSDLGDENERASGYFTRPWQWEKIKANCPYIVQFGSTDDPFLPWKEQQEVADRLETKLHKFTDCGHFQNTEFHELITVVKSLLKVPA
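Measured by – fluorescence polarization · Test system – RBBP9 protein · Input – 2.5 µM RBBP9 dispensing solution, before mixing · Measure – percent inhibition from mP, scaled between DMSO and no-protein wells · Benchmarks – DMSO-treated enzyme wells and wells lacking RBBP9 · Times – preincubation 30 min plus labeling 45 min at 25 °C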
Pf gametocyte: P. falciparum stage V gametocyte viability inhibition. P. falciparum stage V gametocytes, ATP luminescence, 24 h. inhibition, % at 10.9 µM. actives 0.065% (n = 150,000). AID 743093;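 active = inhibition above the mean plus 3 SD of compounds within the control limits, set per campaign, cut at about 38% in these data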;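 also: 0% = DMSO wells and 100% = medium only without gametocytes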
zVAD death inh: L929 zVAD cell death inhibition; viability rescue, % at 10 µM; actives 0.38% (n = 220,000); L929 zVAD necroptosis rescue, ATP luminescence, 24 h; with zVAD 60 µM;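 active = activation, scaled between plate controls, above about 75%, limit read from the data; inactive = activation under that limit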;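 also: 0% = zVAD with DMSO and 100% = DMSO alone without zVAD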
Wee1 degr inh: human Wee1 degradation inhibition, primary screen; P30291; HeLa Luc-Wee1K328M stability, luciferase luminescence; 100% = proteasome inhibitor MG132 effect; reporter increase, % at 5 µM; actives 1.2% (n = 220,000);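 active = activation above the mean of all tested compounds plus 3 SD, set per screening run, cut at about 8.8% in these data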;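 also: cells exposed to compound for 20 h before luminescence read; 0% = DMSO alone and 100% = MG132 at 30 µM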
TNF necrop inh: inhibitors of TNF-alpha induced necroptosis in Jurkat FADD-/- cells | Jurkat FADD-/- TNF necroptosis rescue, ATP luminescence, 24 h; 0 = TNF only, 100 = no-TNF cells | actives 0.068% (n = 220,000) | activation (protection from cell death), % at 10 µM | AID 463075;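 active = activation, meaning protection from cell death, of at least 50% relative to plate controls; inactive = activation below 50%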;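 also: necroptosis triggered by 40 ng/mL TNF-alpha added together with compound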
Calpain2 inh: calpain II (pig) inhibition; purified calpain II, fluorogenic peptide substrate, 30 min; inhibition, % at 16 µM; actives 0.37% (n = 220,000); AID 1236;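 active = inhibition above about 50%, limit read from the data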
zVAD death conf: confirmed blocker of zVAD induced death in L929 cells; shares compounds with zVAD death inh; L929 zVAD-induced necroptosis rescue, ATP luminescence, 24 h; activation (protection from necroptosis), % at 10 µM; actives 16% (n = 760); AID 463117;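 active = mean protection from necroptosis of at least 50% over duplicate tests; inactive = mean protection below 50%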;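 also: 0% = cells with zVAD alone and 100% = vehicle cells without zVAD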
Active calls of the source: *; . = not tested or not shown. In the library only some 2.1% were active in any assay of this set; here they are far more common.

SMILES	RBBP9 inhibitor	Pf gametocyte	zVAD death inh	Wee1 degr inh	TNF necrop inh	Calpain2 inh	zVAD death conf
Cc1ccc(-c2c[n+](CC(=O)Nc3ccccc3C)c3n2CCC3)cc1	-6.9	14.2	-0.5	3.8	-1.5	-4.0	.
Cc1ccc(C(=O)Nc2cccc(C(F)(F)F)c2)cc1Nc1cnccn1	.	.	81.9*	.	-0.1	-27.9	70.3*
NC(=S)NC(=O)/C=C/c1ccccc1	-5.7	.	83.2*	-2.1	18.8	-26.4	0.5
CN(CCc1cnn(C)c1)Cc1nc(CC2CC2)no1	-8.6	-14.2	0.1	-1.8	0.0	2.5	.
O=c1[nH]c2ccccc2c2ccccc12	0.7	-20.9	78.9*	-0.5	-0.6	-9.2	2.2
CCCn1c(=S)[nH]c2cc(C(=O)N3CCc4ccccc43)ccc2c1=O	-9.6	.	-0.5	-0.5	-1.4	21.6	.
O=C(N/N=C/c1ccccc1O)C1(O)c2ccccc2-c2ccccc21	-5.7	3.3	1.5	1.5	-0.6	-162.4	.
Cc1cc(N)n2ncc(-c3ccc(F)cc3)c2n1	4.8	.	79.4*	-1.8	-4.2	-61.6	42.9
O=C(/C=C/c1ccc(Br)o1)Nc1nccs1	-3.8	-12.8	66.8	1.4	3.6	-37.7	.
CCOC(=O)/C(C#N)=N/Nc1ccc(S(=O)(=O)Nc2cc(OC)nc(OC)n2)cc1	.	-28.9	.	.	.	.	.
CN1C(=O)/C(=N\OC(=O)c2ccccc2Cl)c2ccccc21	-4.5	-23.2	1.7	-1.0	-2.6	-12.7	.
COCCN(C(=S)Nc1c(C)cccc1C)C(C)c1cccs1 (stereo not drawn)	-3.5	-11.8	20.2	1.5	-0.1	-12.8	.
Cc1cccc(OCCCC(=O)Nc2ccc(Br)cc2)c1	-3.9	.	0.3	1.1	-0.5	-22.9	.
c1ccc(-n2cnc3cc(NCc4ccncc4)ccc32)cc1	-4.4	13.9	83.2*	-3.1	0.6	-8.6	57.8*
Clc1ncc(CSc2ccccc2)s1	7.1	16.6	90.6*	-1.6	17.9	1.5	49.9
Cc1ccc(NC(=O)/C(=C\c2ccc([N+](=O)[O-])cc2)NC(=O)c2ccccc2)cc1	-5.3	.	0.1	-1.5	-1.8	16.3	.
COc1ccc2cc(CCNC(=O)CC(C)(C)C)c(=O)[nH]c2c1	-12.4	.	0.3	0.5	-1.1	-15.0	.
O=C(c1ccco1)N1CCN(C(=O)c2ccc(COc3ccc4c(c3)CCC4)o2)CC1	-6.9	-5.2	83.1*	5.5	-0.9	-12.9	33.8
Cc1cccc(OCCCC(=O)Nc2nccs2)c1	-6.5	.	89.1*	-0.4	9.2	.	2.6
Oc1cccc(/C=N/NC(=S)Nc2cccnc2)c1O	-4.1	12.6	0.9	-0.4	-8.3	8.0	.
CCN(CC)CCCNC(=O)c1cc(Sc2nnc(C)s2)nc2ccccc12	-6.1	-1.7	78.5*	2.4	6.5	-2.2	9.8
Cc1cccc(OCC(=O)Nc2ccccc2-c2ccccc2)c1	-2.4	.	75.1*	0.1	0.8	13.5	1.4
O=C(Nc1ccc(N2CCN(C(=O)c3ccco3)CC2)cc1)C(c1ccccc1)c1ccccc1	-7.6	14.8	75.8*	-0.5	2.0	-61.8	20.8
NNC(=O)c1nc(-c2ccccc2)cc(-c2ccccc2)n1	.	1.6	.	.	.	.	.
CCC1Nc2ncnc(N3CCCCC3)c2N(Cc2ccc(OC)cc2)C1=O (stereo not drawn)	.	-6.7	.	.	.	.	.
SMILES	RBBP9 inhibitor	Pf gametocyte	zVAD death inh	Wee1 degr inh	TNF necrop inh	Calpain2 inh	zVAD death conf
CCc1ccc2c(c1)C(=O)C(=O)N2CC(=O)Nc1ccc(NC(=O)c2ccccn2)cc1	-8.8	6.1	77.5*	-4.6	-2.1	-119.3	24.2
CCCC(=O)n1nc(-c2cccnc2)nc1NCc1ccc(OC)cc1	-9.0	9.9	79.6*	-3.0	2.5	-8.9	0.2
O=C(CSc1nnnn1-c1ccc(O)cc1)Nc1ccc(N2CCOCC2)c(Cl)c1	-5.2	.	75.5*	0.9	4.7	8.8	75.1*
O=C(CCc1nc2ccccc2[nH]1)Nc1ccccc1	-2.9	4.2	1.1	2.8	3.5	-9.9	.
CC(Sc1ccccc1)C(=O)NN=C1CCCCCC1 (stereo not drawn)	3.9	19.9	0.4	-3.2	1.8	-4.8	.
CCn1cnc2sc(C)c(C)c2c1=O	-4.0	.	1.8	-2.1	-4.0	9.0	.
C=CCOc1ccc(/C=C/C(C)=N\O)cc1	-3.1	-6.3	78.9*	-1.6	1.2	-3.2	10.1
COc1ccc(C(=O)NCC(C)NC(=O)c2ccc(OC)c(OC)c2)cc1OC (stereo not drawn)	.	10.4	.	.	.	.	.
O=C(/C=C/c1ccc(Cl)cc1)Nc1ccc(N2CCCCC2)cc1	1.0	.	1.0	-0.8	0.1	0.7	.
Cc1ccc(NC(=O)CCC(=O)OCc2ccc(Br)cc2)cc1	-8.5	.	0.2	-0.7	1.3	1.6	.
O=C1N/C(=N\N=C\c2cccs2)SC1Cc1ccc(Cl)c(Cl)c1 (stereo not drawn)	-6.5	-5.6	3.7	-0.1	-0.3	26.8	.
COc1ccccc1NC(=O)Cn1cnc2sc(C)c(S(=O)(=O)N3CCCCC3)c2c1=O	-0.8	15.1	.	5.0	1.0	14.0	.
CC1=CC(=O)C(C(C)C)=C/C1=N\OC(=O)c1cccc2nc(C)oc12	-6.2	5.8	87.4*	0.1	-1.8	17.8	3.6
COP(=O)(OC)c1nc(-c2cccc3ccccc23)oc1NCc1ccccc1	-2.7	1.6	0.7	0.1	1.9	-439.7	.
COc1ccccc1C(=O)n1nc(-c2cccnc2)nc1NCc1ccccc1	-3.3	9.6	76.9*	-1.7	0.9	-1.7	15.8
Cc1[nH]n(-c2ccccc2)c(=O)c1C=NC1CCCCC1	-6.3	2.3	75.1*	0.8	2.6	-32.3	1.1
Cc1cccc(NC(=O)CCc2c(C)nc3ncnn3c2C)n1	-4.8	.	0.4	2.6	-0.1	19.2	.
O=C(c1ccc(COc2ccccc2Cl)o1)N1CCN(c2ccccc2)CC1	-2.6	.	1.6	0.7	1.5	20.7	.
S=C(NCCc1ccc(Cl)cc1)NC1CC1	3.7	-18.0	91.8*	0.1	-0.1	-18.1	5.8
CN1CCN(c2cc(=O)n(C3CCCCC3)c(=O)[nH]2)CC1	-8.8	.	-0.8	2.5	0.3	-2.0	.
O=c1cc(N2CCN(c3ccccc3)CC2)[nH]c(=O)n1C1CCCCC1	1.9	.	81.2*	-2.0	21.3	24.3	25.8
Cc1ccc(CN2CCS(=O)(=O)CC2)o1	-6.9	.	82.7*	-3.8	13.6	-18.1	5.4
CCCCc1[nH]c(=O)c(C#N)c2c1CSC(C)(C)C2	-5.4	.	75.1*	0.5	-1.5	-114.5	33.9
